Screening data from PubChem.
STAT3 act: STAT3 signaling activation; 0.91% of 190,000 active; U3A cells, IL-6 STAT3-luciferase reporter, luminescence; 100% = signal with IL-6 EC80 alone; activation (% of control), % at 5.6 µM; AID 871;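 active = activation above the screen-wide mean of compound activation plus 3 SD, cut at about 130% in these data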;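 note: 0% = background luminescence of wells with medium and substrate only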
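Detection: reporter luminescence signal / Assay system: STAT1-lacking human U3A cells, STAT3 luciferase reporter / Incubation: compound pre-incubation 1 h before IL-6, then 6 h stimulation at 37 °C / Control set: IL-6-only high control / Read-out: % activation relative to IL-6 control / Probe or stimulus: Interleukin-6, 33 ng/mL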
STAT1 act: increases IFN-gamma driven STAT1 reporter signal; NIH 3T3 STAT1-luciferase reporter, luminescence; 100% = IFN-gamma alone, no compound; activation (% of control), % at 5.5 µM; 2.6% of 200,000 active; AID 932;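 active = activation above the screen-wide mean activation plus 3 SD, cut at about 130% in these data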;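 note: raw ratio to IFN-gamma control signal so 100% means no change and 0% no light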
HSV augment: increases HSV replication in cells; HSV replication augmentation in cells, fold increase; maximum fold increase; 0.005% of 220,000 active; in the data active = maximum fold increase above about 1.5; inconclusive = no clear call, values can overlap the other calls; tested in PC3 cells
STAT3 blocker: inhibitors of IL-6 induced STAT3 signaling. U3A cells, IL-6 STAT3-luciferase reporter, luminescence; host cell line lacks STAT1. inhibition, % at 5.5 µM. 0.89% of 190,000 active. AID 862;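 active = inhibition above the mean inhibition across all screened compounds plus 3 SD, cut at about 44% in these data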;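 note: 0% = DMSO only wells and 100% = 100 µM nifuroxazide control wells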
STAT1 blocker: reduces IFN-gamma driven STAT1 reporter signal. AID 920. NIH 3T3 STAT1-luciferase reporter, luminescence. inhibition, % at 5.5 µM. 0.35% of 200,000 active;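 active = inhibition above a set limit, the mean inhibition across all tested compounds plus 3 SD, cut at about 34% in these data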;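 note: 0% = IFN-gamma with DMSO and 100% = IFN-gamma with 300 µM nifuroxazide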
Cl transport mod: modulators of human KCC2 chloride dependent transport; B-score of Tl+ flux slope (higher = more flux/activation; lower = inhibition) at 10 µM; 2.2% of 190,000 active; KCC2 cells, thallium flux FluoZin-2 fluorescence; AID 1456; Q9H2X9;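 active = thallium flux slope and its plate-corrected score both differing from the plate sample mean at a set confidence after two filtering rounds, in either direction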;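 note: slope of fluorescence scaled to starting intensity during 10 to 20 s after thallium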
Target sequence (Q9H2X9 whole entry, looked up): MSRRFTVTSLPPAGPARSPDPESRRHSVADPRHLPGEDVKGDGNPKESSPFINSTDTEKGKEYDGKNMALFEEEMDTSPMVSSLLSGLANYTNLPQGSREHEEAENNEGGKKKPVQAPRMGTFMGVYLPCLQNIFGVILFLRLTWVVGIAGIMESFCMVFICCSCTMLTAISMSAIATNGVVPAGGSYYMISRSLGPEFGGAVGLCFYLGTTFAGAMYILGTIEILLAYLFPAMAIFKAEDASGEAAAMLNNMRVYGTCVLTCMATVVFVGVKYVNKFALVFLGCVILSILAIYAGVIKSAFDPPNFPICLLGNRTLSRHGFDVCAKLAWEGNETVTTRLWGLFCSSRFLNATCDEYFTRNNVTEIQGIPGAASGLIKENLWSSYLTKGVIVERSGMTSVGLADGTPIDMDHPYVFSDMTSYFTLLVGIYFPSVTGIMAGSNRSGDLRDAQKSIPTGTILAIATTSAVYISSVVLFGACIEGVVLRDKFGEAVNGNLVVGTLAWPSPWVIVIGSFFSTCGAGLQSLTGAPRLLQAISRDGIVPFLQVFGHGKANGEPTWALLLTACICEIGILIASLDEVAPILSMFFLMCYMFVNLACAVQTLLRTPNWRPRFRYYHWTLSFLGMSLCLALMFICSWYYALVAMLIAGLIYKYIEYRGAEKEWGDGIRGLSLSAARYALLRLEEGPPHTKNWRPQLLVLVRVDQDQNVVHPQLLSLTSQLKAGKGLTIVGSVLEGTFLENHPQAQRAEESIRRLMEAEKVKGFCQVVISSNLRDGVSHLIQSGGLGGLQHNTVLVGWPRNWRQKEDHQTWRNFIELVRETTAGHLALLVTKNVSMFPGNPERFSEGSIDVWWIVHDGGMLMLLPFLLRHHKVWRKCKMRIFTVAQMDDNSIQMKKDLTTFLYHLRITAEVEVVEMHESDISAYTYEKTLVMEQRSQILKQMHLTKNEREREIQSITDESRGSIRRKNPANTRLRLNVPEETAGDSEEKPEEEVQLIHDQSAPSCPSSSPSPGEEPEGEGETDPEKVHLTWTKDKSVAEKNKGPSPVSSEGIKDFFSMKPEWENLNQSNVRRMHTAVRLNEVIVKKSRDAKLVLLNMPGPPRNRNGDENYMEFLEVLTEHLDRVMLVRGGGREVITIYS
KCC2 secondary: KCC2 (human) modulation, secondary assay. shares compounds with Cl transport mod. HEK293-KCC2, thallium flux, FluoZin2 fluorescence; active compounds read high. normalised thallium flux (F/F0 slope) at 10 µM. 15% of 3,700 active. AID 1713;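 active = thallium flux slope above the same plate's solvent-only control mean plus 3 SD; inconclusive = the two replicate wells disagree; inactive = no significant difference from solvent-only control wells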
KCC2 bumet counter: thallium flux despite bumetanide block in KCC2 cells, secondary assay 3. shares compounds with Cl transport mod. 49% of 3,700 active. AID 1714. HEK293-KCC2 + bumetanide/ouabain, thallium flux FluoZin2; active compounds read high. normalized thallium flux at 10 µM;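 active = thallium entry rate above the same plate's blocked-transporter control wells by more than 3 SD; inconclusive = the two repeat wells disagree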;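 note: raw slope of fluorescence over initial fluorescence between 10 and 20 s after thallium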
KCC2 secondary2: confirmation of human KCC2 transport modulators; shares compounds with Cl transport mod; HEK293-KCC2, thallium flux FluoZin2 fluorescence; actives lie on both sides; F/F0 rise rate, 10–20 s post-thallium; normalized thallium flux at 10 µM; 23% of 3,700 active;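 active = thallium flux slope more than 3 SD above or below the plate's solvent-only control mean, mostly below; inconclusive = the two repeat wells disagreed; inactive = no significant shift from solvent-only controls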;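 note: raw slope with 0.1% DMSO as baseline and bumetanide as block control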
HEK293 Tl flux: parental HEK flux effect, counter-screen; shares compounds with Cl transport mod; HEK293 parental cells, thallium flux FluoZin2, ouabain; baseline-ratio fluorescence slope, 10–20 s after thallium; thallium flux rate (normalised fluorescence) at 10 µM; 46% of 3,700 active; AID 1716;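 active = thallium flux rate significantly above the same plate's solvent-only control wells, beyond their mean plus 3 SD; inconclusive = the two replicate wells gave conflicting results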
KCC2 ouabain: KCC2 (human) modulation, ouabain retest | AID 1717 | raw Tl+ flux slope (below DMSO = inhibition, above = activation) at 10 µM | 48% of 3,700 active | HEK293-KCC2, thallium flux FluoZin2 fluorescence; bidirectional: low = inhibitor, high = activator | shares compounds with Cl transport mod;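 active = thallium flux slope beyond 3 SD from same-plate DMSO control mean in most replicates, usually higher, sometimes lower; inconclusive = repeat tests gave conflicting results; inactive = no significant difference from controls in most replicates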;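 note: slope of initial-normalized fluorescence between seconds 10 and 20 after thallium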
HEK counter2: parental HEK flux effect, counter-screen 2; shares compounds with Cl transport mod; HEK293 parental, thallium flux FluoZin-2 fluorescence slope; thallium flux slope at 10 µM; 33% of 3,700 active; AID 1718;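 active = thallium flux slope above the same plate's solvent-control mean plus 3 SD in both duplicate wells; inconclusive = duplicate wells that disagreed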;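 note: run without ouabain in cells lacking the KCC2 cotransporter; slope of fluorescence scaled to its starting value between 10 and 20 s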
The depositor's hits bear a star. Most compounds without a hit are left out; they make up all but 5.5% or so of the library.

`O=C(NCCCn1ncc2ccccc21)c1cc(COc2c(F)cccc2F)on1` gave STAT3 act 99.2, STAT1 act 109.6, HSV augment inactive, STAT3 blocker 6.7, STAT1 blocker -10.3, Cl transport mod -5.94*, KCC2 secondary 0.016, KCC2 bumet counter inconclusive, KCC2 secondary2 0.0221*, HEK293 Tl flux 0.00681, KCC2 ouabain 0.0125* and HEK counter2 0.00985.
Screening CC(=O)N1CCCc2cc(S(=O)(=O)N(C)Cc3ccccc3)ccc21 returned STAT3 act 93.2, STAT1 act 93.2, HSV augment inactive, STAT3 blocker 13.4, STAT1 blocker 7.4, Cl transport mod -4.02*, KCC2 secondary 0.00699, KCC2 bumet counter 0.00649, KCC2 secondary2 0.0335, HEK293 Tl flux 0.00455, KCC2 ouabain inconclusive and HEK counter2 0.0112.
Screening COC(=O)c1[nH]c2ccc(C)cc2c1NC(=O)Oc1ccccc1 returned STAT3 act 111.5, STAT1 act 110.5, HSV augment inactive, STAT3 blocker -5.3, STAT1 blocker -11.4 and Cl transport mod 0.688.
Cc1ccc(CN(C)C(=O)c2cc(COc3ccc(F)cc3Cl)on2)o1 was read as STAT3 act 87.4, STAT1 act 117.6, HSV augment inactive, STAT3 blocker 17.0, STAT1 blocker -21.2, KCC2 secondary 0.00698, KCC2 bumet counter 0.00533, KCC2 secondary2 0.0258*, HEK293 Tl flux 0.00721, KCC2 ouabain inconclusive and HEK counter2 0.0105.
Screening O=C(N/N=C/c1ccc(-c2cccc([N+](=O)[O-])c2)o1)c1ccc([N+](=O)[O-])cc1 returned STAT3 act 84.7, STAT1 act 100.8, HSV augment inactive, STAT3 blocker 21.6, STAT1 blocker -2.8 and Cl transport mod 1.91.
Screening CCn1nnc(NC(=S)NC(=O)c2ccc(-c3cccc(Cl)c3)o2)n1 returned HSV augment inactive, Cl transport mod 66.9*, KCC2 secondary inconclusive, KCC2 bumet counter 0.0848*, KCC2 secondary2 0.0645*, HEK293 Tl flux 0.0567*, KCC2 ouabain 0.0658* and HEK counter2 0.0536*.
COc1ccccc1/C=N/N1C(=O)C2C3C=CC(CC3)C2C1=O (centres undefined) was read as STAT3 act 107.1, STAT1 act 102.5, HSV augment inactive, STAT3 blocker -6.3, STAT1 blocker -3.2 and Cl transport mod 0.3.
Screening COc1ccc(CCn2c(O)cc3nn(-c4nc5ccccc5s4)c(=O)c-3c2C)cc1 returned HSV augment inactive, Cl transport mod 3.7*, KCC2 secondary 0.00699, KCC2 bumet counter 0.00768*, KCC2 secondary2 0.0301, HEK293 Tl flux 0.0101*, KCC2 ouabain 0.0211 and HEK counter2 inconclusive.
Screening CCCn1nc(Oc2nc(NCC)nc(NC(C)C)n2)ccc1=O returned STAT3 act 78.5, STAT1 act 83.0, HSV augment inactive, STAT3 blocker 28.2, STAT1 blocker 18.5, Cl transport mod -4.38*, KCC2 secondary 0.00904, KCC2 bumet counter 0.00628, KCC2 secondary2 0.0347, HEK293 Tl flux 0.00736, KCC2 ouabain 0.0219 and HEK counter2 0.0103.
Screening O=C(NC(=S)Nc1ccc(CN2CCCCC2)cc1)c1ccco1 returned STAT3 act 97.5, STAT1 act 105.8, HSV augment inactive, STAT3 blocker 7.7, STAT1 blocker -9.9, Cl transport mod 4.05*, KCC2 secondary 0.0094, KCC2 bumet counter 0.0349*, KCC2 secondary2 0.034, HEK293 Tl flux 0.0154*, KCC2 ouabain 0.0424* and HEK counter2 inconclusive.
For O=C(NCc1csc(-c2ccccc2)n1)c1cc(F)cc2c1OCOC2 the results were HSV augment inactive, Cl transport mod -3.78*, KCC2 secondary inconclusive, KCC2 bumet counter 0.00533, KCC2 secondary2 0.0293, HEK293 Tl flux 0.00606, KCC2 ouabain 0.0152* and HEK counter2 0.00984.
Screening COC(=O)NC1CCC(NC(=O)OC)CC1 (centres undefined) returned STAT3 act 100.3, STAT1 act 103.8, HSV augment inactive, STAT3 blocker 3.5, STAT1 blocker -4.3 and Cl transport mod -0.35.
Screening CC(=O)c1ccc(NC(=O)CSc2ccsc2[N+](=O)[O-])cc1 returned STAT3 act 103.0, STAT1 act 100.4, HSV augment inactive, STAT3 blocker 1.6, STAT1 blocker 1.3 and Cl transport mod -0.446.
`O=C(Nc1ccc(F)cc1)c1ccc(CSc2ccccc2)o1` gave STAT3 act 91.2, STAT1 act 106.8, HSV augment inactive, STAT3 blocker 12.9, STAT1 blocker -7.5, Cl transport mod -3.4*, KCC2 secondary 0.00786, KCC2 bumet counter 0.00713, KCC2 secondary2 0.0337, HEK293 Tl flux 0.00382, KCC2 ouabain 0.0151* and HEK counter2 0.0107.
`COC(=O)/C(=C\c1c(OC)cc(OC)cc1OC)C(=O)c1ccc2c(c1)OCO2` gave HSV augment inactive.
For COc1ccc(-c2nnc(S/C(=C/c3ccc(Cl)cc3)C(=O)O)o2)cc1 the results were STAT3 act 105.4, STAT1 act 107.1, HSV augment inactive, STAT3 blocker -5.1, STAT1 blocker -9.2, Cl transport mod -3.05*, KCC2 secondary 0.00824, KCC2 bumet counter 0.00554*, KCC2 secondary2 0.0226*, HEK293 Tl flux 0.00768, KCC2 ouabain 0.0156* and HEK counter2 0.00991.
